Published values from different studies.
Each line is one published result; the experiments were not run side by side.

| Structure (SMILES) | test | system | conditions | quantity | result |
| --- | --- | --- | --- | --- | --- |
| CNC(C)Cc1ccc2nsnc2c1 (stereo not drawn) | metabolic stability | human, liver microsomes | 0.5 µM | microsomal CLint | 13.1 µL/min/mg |
| CONC(=O)[C@H]1[C@@H](O)[C@@]2(O)c3c(OC)cc(OC)cc3O[C@@]2(c2ccc(OC)cc2)[C@@H]1c1ccccc1 | metabolic stability | rat, liver microsomes | – | microsomal CLint | 23.8 µL/min/mg |
| Cn1nccc1[C@]1(CNC(=O)c2ccc(F)c(F)c2-c2ccc(C(F)(F)F)cc2)NC(=O)NC1=O | HPLC | – | pH 7.5 | chromatographic logD | 2.3 |
| COc1ccc([C@@]23Oc4cc(OC)cc(OC)c4[C@@]24NC(C)=N[C@@]4(O)[C@H](C(=O)N(C)OC)[C@H]3c2ccccc2)cc1 | metabolic stability | rat, liver microsomes | – | microsomal CLint | 12.2 µL/min/mg |
| Cc1ncc2n1-c1ccc(Cl)cc1C(c1ccccc1F)=NC2 | metabolic stability | Sprague-Dawley rat, hepatocytes | 0.5 µM, pH 7.4 | hepatocyte CLint | 160 µL/min/10⁶ cells |
| O=C1NC(=O)[C@](CNC(=O)c2cnn(-c3ccccc3)n2)(C2CC2)N1 | HPLC | – | pH 7.5 | chromatographic logD | 1.8 |
| C[C@]12CC[C@H]3[C@@H](CCC4=CC(=O)CC[C@@]43C)[C@@H]1CC[C@@H]2O | metabolic stability | Sprague-Dawley rat, hepatocytes | 1 µM | hepatocyte CLint | 240 µL/min/10⁶ cells |
| COc1ccc2c(c1)[C@]13CCCC[C@@H]1[C@H](C2)N(C)CC3 | metabolic stability | Sprague-Dawley rat, hepatocytes | 0.5 µM, pH 7.4 | hepatocyte CLint | 97 µL/min/10⁶ cells |
| COc1ccsc1CNCC[C@@]1(c2ccccn2)CCOC2(CCCC2)C1 | – | human, plasma | intravenous, 1.5 mg, single dose, infusion | clearance | 721 mL/min |
